# Measured values of several laboratories.
# Protocols differ between the studies behind these lines.
# Target: Amine oxidase [flavin-containing] B (MAOB, Homo sapiens, UniProt P27338)
# Effect on: enzyme activity
# Mode: inhibitor
# Sequence (P27338 1-520, as in one of the studies): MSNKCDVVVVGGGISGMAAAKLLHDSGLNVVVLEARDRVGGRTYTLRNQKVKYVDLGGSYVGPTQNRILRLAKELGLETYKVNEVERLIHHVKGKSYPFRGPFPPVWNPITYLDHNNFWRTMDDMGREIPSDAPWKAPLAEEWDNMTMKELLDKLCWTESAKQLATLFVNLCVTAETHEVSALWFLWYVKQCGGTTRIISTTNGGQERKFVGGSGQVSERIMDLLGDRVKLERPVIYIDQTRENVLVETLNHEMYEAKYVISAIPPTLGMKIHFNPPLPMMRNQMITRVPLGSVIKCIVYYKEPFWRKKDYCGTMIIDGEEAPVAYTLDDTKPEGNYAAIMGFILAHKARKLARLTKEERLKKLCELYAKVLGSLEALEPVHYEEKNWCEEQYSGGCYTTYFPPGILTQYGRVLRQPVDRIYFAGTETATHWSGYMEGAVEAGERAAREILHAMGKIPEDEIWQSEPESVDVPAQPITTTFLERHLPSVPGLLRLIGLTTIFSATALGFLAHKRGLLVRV
SMILES,method,IC50
O=c1cc(-c2ccc(O)cc2)oc2c([C@@H]3O[C@H](CO)[C@@H](O)[C@H](O)[C@H]3O)c(O)c([C@@H]3O[C@H](CO)[C@@H](O)[C@H](O)[C@H]3O)c(O)c12,,43.3 µM
COc1cc(/C=C/C(=O)N2CCC(Cc3ccccc3)CC2)ccc1OC1CCCCC1,fluorescence,0.56 µM
O=C1C[C@@H](c2ccc(O)cc2)Oc2cc(O)cc(O)c21,,0.27 µM
COc1ccc(/C=C/C(=O)N2CCC(Cc3ccccc3)CC2)cc1OC,fluorescence,1.1 µM
c1ccc(Nc2nccc(-c3cccnc3)n2)cc1,fluorescence,0.4 µM
O=c1c(O)c(-c2ccc(O)c(O)c2)oc2cc(O)ccc12,,> 100 µM
COc1ccc(/C=C/C(=O)N2CCc3ccccc3C2)cc1OC,fluorescence,0.73 µM
Nc1nn(-c2ccccc2)nc1C(=O)O,fluorescence,> 10 µM
COC(=O)c1ccc(C(=O)OC)c(NC(=O)c2cc(Cl)ccc2O)c1,,> 1 µM
c1ccc(Nc2nccc(-c3ccco3)n2)cc1,fluorescence,0.51 µM
O=C1C[C@@H](c2cc(O)cc(O)c2)Oc2cc(O)ccc21,,12.1 µM
Cn1c(=O)[nH]c(=O)n2c(CC(=O)Nc3cccc4ccccc34)cnc12,fluorescence,8.7 µM
CCn1c(-c2nc3ccc(C(=O)N4CCCC(N)C4)cc3n2C)cc2ccccc21 (stereo not shown),,20 µM
c1ccc2[nH]c(-c3nc4ccccc4[nH]3)nc2c1,fluorescence,> 30 µM
O=C1c2c(O)cc(O)cc2O[C@H](c2ccc(O)cc2)[C@H]1O,,68.1 µM
O=C(Nc1ccc([N+](=O)[O-])cc1Cl)c1cc2ccccc2o1,,0.123 µM
